These results are taken from ChEMBL document CHEMBL1138563, “Synthesis and in vitro antimicrobial activity of some novel substituted benzimidazole derivatives having potent activity against MRSA” (2009).

The structures appear in SMILES notation. ≈ marks a conversion by molar mass, not a printed value.

What all share (format): functional
The subject of experiment [1] is Staphylococcus aureus. Description: Antimicrobial activity against methicillin-resistant Staphylococcus aureus ATCC […] by tube dilution method. The gist of the method:
(§1)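 Tube dilution MIC assay. Compounds and standard drugs were dissolved in 50% DMSO–water as stock. The stock was diluted 4-fold with culture medium plus bacterial suspension to give the starting test concentration. That initial tube contained 12.5% DMSO, so no data were taken from it. The MIC was then read across the dilution series.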

The subject of experiment [2] is Staphylococcus aureus. Kind of experiment: Antimicrobial activity against methicillin-resistant Staphylococcus aureus isolates by tube dilution method. The procedure, abridged: as §1
The test system of experiment [3] is Staphylococcus aureus. Kind of experiment: Antimicrobial activity against Staphylococcus aureus ATCC 25923 by tube dilution method. The gist of the method: as §1
Another experiment deals with Bacillus subtilis. Kind of experiment: Antimicrobial activity against Bacillus subtilis ATCC 6633 by tube dilution method. The gist of the method:
(§2)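 Tube dilution MIC determination. Test agents and reference drugs are dissolved as a stock in 50% DMSO–water, then diluted 4-fold with culture medium plus inoculum. The first dilution (12.5% DMSO) is excluded from scoring. The read-out is the minimum inhibitory concentration.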

A further experiment deals with Candida albicans. Kind of experiment: Antimicrobial activity against Candida albicans ATCC 10145 by tube dilution method. The procedure, abridged:
as §2

The subject of another experiment is Escherichia coli. Description: Antimicrobial activity against Escherichia coli ATCC 25922 by tube dilution method. The gist of the method:
as §2

As a reminder, the MIC is the lowest concentration found to suppress growth. A low value points to greater potency. With `COc1ccc(-c2nc3cc(Cl)c(Cl)cc3n2C2CCCC2)cc1`, the MIC against Staphylococcus aureus [1] was 25 mg/L (≈ 69.2 µM); against Staphylococcus aureus [2], 25 mg/L (≈ 69.2 µM); in the experiment on Staphylococcus aureus [3], 25 mg/L (≈ 69.2 µM); against Bacillus subtilis, 50 mg/L (≈ 138 µM); in the experiment on Candida albicans, 6.25 mg/L (≈ 17.3 µM); against Escherichia coli, 50 mg/L (≈ 138 µM).

As for `Nc1nc2cc(Cl)c(Cl)cc2n1C1CCCC1`, the minimum inhibitory concentration (MIC) against Staphylococcus aureus [1] was 6.25 mg/L (≈ 23.1 µM); with Staphylococcus aureus [2], 6.25 mg/L (≈ 23.1 µM); against Staphylococcus aureus [3] it was 3.12 mg/L (≈ 11.5 µM); against Bacillus subtilis, 6.25 mg/L (≈ 23.1 µM); against Candida albicans it was 6.25 mg/L (≈ 23.1 µM); against Escherichia coli it was 50 mg/L (≈ 185 µM).

Turning to `CC(=O)Oc1ccc(-c2nc3cc(Cl)c(Cl)cc3n2C2CCCC2)cc1`, the MIC against Staphylococcus aureus [1] turned out to be 50 mg/L (≈ 128 µM); against Staphylococcus aureus [2] it was 50 mg/L (≈ 128 µM); against Staphylococcus aureus [3] it was 50 mg/L (≈ 128 µM); in the experiment on Bacillus subtilis, 25 mg/L (≈ 64.2 µM); with Candida albicans it was 12.5 mg/L (≈ 32.1 µM); with Escherichia coli it was 25 mg/L (≈ 64.2 µM).

`Fc1ccc(-c2nc3cc(Cl)c(Cl)cc3[nH]2)cc1`: the minimal inhibitory concentration (MIC) in the experiment on Staphylococcus aureus [1] came out at 3.12 mg/L (≈ 11.1 µM); against Staphylococcus aureus [2] it was 3.12 mg/L (≈ 11.1 µM); in the experiment on Staphylococcus aureus [3], 3.12 mg/L (≈ 11.1 µM); against Bacillus subtilis, 6.25 mg/L (≈ 22.2 µM); in the experiment on Candida albicans, 6.25 mg/L (≈ 22.2 µM); in the experiment with Escherichia coli, 50 mg/L (≈ 178 µM).

As for `Clc1cc2ncn(C3CCCC3)c2cc1Cl`, the minimal inhibitory concentration (MIC) came out at 6.25 mg/L (≈ 24.5 µM) against Staphylococcus aureus [1]; 6.25 mg/L (≈ 24.5 µM) against Staphylococcus aureus [2]; 6.25 mg/L (≈ 24.5 µM) against Staphylococcus aureus [3]; 12.5 mg/L (≈ 49 µM) against Bacillus subtilis; 12.5 mg/L (≈ 49 µM) in the experiment on Candida albicans; 50 mg/L (≈ 196 µM) with Escherichia coli.

For `Clc1cc2nc(Cl)n(C3CCCC3)c2cc1Cl`, the minimal inhibitory concentration (MIC) was 6.25 mg/L (≈ 21.6 µM) in the experiment with Staphylococcus aureus [1]; 6.25 mg/L (≈ 21.6 µM) in the experiment on Staphylococcus aureus [2]; 3.12 mg/L (≈ 10.8 µM) against Staphylococcus aureus [3]; 25 mg/L (≈ 86.3 µM) in the experiment on Bacillus subtilis; 50 mg/L (≈ 173 µM) against Candida albicans; 50 mg/L (≈ 173 µM) in the experiment on Escherichia coli.

With `CC(C)Nc1nc2cc(Cl)c(Cl)cc2n1C1CCCC1`, the minimal inhibitory concentration (MIC) in the experiment with Staphylococcus aureus [1], in the experiment on Staphylococcus aureus [2], against Staphylococcus aureus [3], with Bacillus subtilis, with Candida albicans and in the experiment with Escherichia coli was 50 mg/L (≈ 160 µM) in each case.

With `CCOc1cc2c(cc1Cl)nc(-c1ccc(OC(C)=O)cc1)n2C1CCCC1`, the MIC in the experiment with Staphylococcus aureus [1] was determined as 50 mg/L (≈ 125 µM); against Staphylococcus aureus [2], 50 mg/L (≈ 125 µM); against Staphylococcus aureus [3], 50 mg/L (≈ 125 µM); against Bacillus subtilis, 25 mg/L (≈ 62.7 µM); in the experiment on Candida albicans, 6.25 mg/L (≈ 15.7 µM); against Escherichia coli it was 50 mg/L (≈ 125 µM).

`CCOc1cc2c(cc1Cl)nc(-c1ccc(Cl)cc1)n2C1CCCC1`: the minimal inhibitory concentration (MIC) against Staphylococcus aureus [1] was found to be 50 mg/L (≈ 133 µM); in the experiment on Staphylococcus aureus [2] it was 50 mg/L (≈ 133 µM); in the experiment with Staphylococcus aureus [3] it was 50 mg/L (≈ 133 µM); against Bacillus subtilis, 25 mg/L (≈ 66.6 µM); in the experiment on Candida albicans it was 25 mg/L (≈ 66.6 µM); against Escherichia coli, 50 mg/L (≈ 133 µM).

As to `CCOc1cc2c(cc1Cl)nc(-c1cccc([N+](=O)[O-])c1)n2C1CCCC1`, the MIC in the experiment with Staphylococcus aureus [1] stood at 25 mg/L (≈ 64.8 µM); with Staphylococcus aureus [2] it was 12.5 mg/L (≈ 32.4 µM); with Staphylococcus aureus [3], 50 mg/L (≈ 130 µM); with Bacillus subtilis, 25 mg/L (≈ 64.8 µM); in the experiment with Candida albicans, 6.25 mg/L (≈ 16.2 µM); against Escherichia coli it was 50 mg/L (≈ 130 µM).

`COc1ccc(-c2nc3cc(Cl)ccc3n2C2CCCC2)cc1`: the MIC in the experiment with Staphylococcus aureus [1] came out at 50 mg/L (≈ 153 µM); in the experiment on Staphylococcus aureus [2], 50 mg/L (≈ 153 µM); with Staphylococcus aureus [3], 50 mg/L (≈ 153 µM); in the experiment with Bacillus subtilis, 25 mg/L (≈ 76.5 µM); with Candida albicans, 12.5 mg/L (≈ 38.2 µM); in the experiment on Escherichia coli it was 25 mg/L (≈ 76.5 µM).

In the case of `Fc1ccc(-c2nc3cc(Cl)ccc3n2C2CCCC2)cc1`, the minimal inhibitory concentration (MIC) against Staphylococcus aureus [1] came out at 25 mg/L (≈ 79.4 µM); against Staphylococcus aureus [2], 25 mg/L (≈ 79.4 µM); against Staphylococcus aureus [3] it was 25 mg/L (≈ 79.4 µM); in the experiment with Bacillus subtilis, 12.5 mg/L (≈ 39.7 µM); in the experiment with Candida albicans, 12.5 mg/L (≈ 39.7 µM); against Escherichia coli it was 25 mg/L (≈ 79.4 µM).

Take `CC(C)(C)c1ccc(-c2nc3cc(Cl)ccc3n2C2CCCC2)cc1`: the minimal inhibitory concentration (MIC) in the experiment with Staphylococcus aureus [1] came out at 12.5 mg/L (≈ 35.4 µM); with Staphylococcus aureus [2], 6.25 mg/L (≈ 17.7 µM); against Staphylococcus aureus [3], 50 mg/L (≈ 142 µM); against Bacillus subtilis, 50 mg/L (≈ 142 µM); in the experiment with Candida albicans, 12.5 mg/L (≈ 35.4 µM); in the experiment with Escherichia coli, 25 mg/L (≈ 70.8 µM).

Turning to `N#Cc1ccc(-c2nc3cc(Cl)ccc3n2C2CCCC2)cc1`, the MIC against Staphylococcus aureus [1] was at least 50 mg/L; against Staphylococcus aureus [2], at least 50 mg/L; against Staphylococcus aureus [3], 50 mg/L (≈ 155 µM); in the experiment on Bacillus subtilis, 50 mg/L (≈ 155 µM); against Candida albicans, 6.25 mg/L (≈ 19.4 µM); in the experiment with Escherichia coli it was 50 mg/L (≈ 155 µM).

For `Clc1ccc2c(c1)nc(-c1ccc(OCc3ccccc3)cc1)n2C1CCCC1`, the minimum inhibitory concentration (MIC) came to 6.25 mg/L (≈ 15.5 µM) with Staphylococcus aureus [1]; 6.25 mg/L (≈ 15.5 µM) with Staphylococcus aureus [2]; 3.12 mg/L (≈ 7.74 µM) with Staphylococcus aureus [3]; 50 mg/L (≈ 124 µM) against Bacillus subtilis; 25 mg/L (≈ 62 µM) in the experiment on Candida albicans; 50 mg/L (≈ 124 µM) with Escherichia coli.

Take `Clc1ccc(-c2nc3cc(Cl)ccc3n2C2CCCC2)cc1`: the MIC against Staphylococcus aureus [1] was 50 mg/L (≈ 151 µM); against Staphylococcus aureus [2], 50 mg/L (≈ 151 µM); in the experiment with Staphylococcus aureus [3] it was 50 mg/L (≈ 151 µM); with Bacillus subtilis, 25 mg/L (≈ 75.5 µM); in the experiment with Candida albicans, 25 mg/L (≈ 75.5 µM); against Escherichia coli it was 25 mg/L (≈ 75.5 µM).

In the case of `Fc1ccc(-c2nc3cc(Cl)c(Cl)cc3n2C2CCCC2)cc1`, the MIC with Staphylococcus aureus [1] worked out at 50 mg/L (≈ 143 µM); against Staphylococcus aureus [2], 50 mg/L (≈ 143 µM); in the experiment on Staphylococcus aureus [3] it was 25 mg/L (≈ 71.6 µM); in the experiment on Bacillus subtilis it was 50 mg/L (≈ 143 µM); against Candida albicans, 25 mg/L (≈ 71.6 µM); against Escherichia coli, 25 mg/L (≈ 71.6 µM).
